Published values collected from several papers.
Protocols differ between the studies behind these lines.
Organism: Staphylococcus aureus
Read-out: microbial growth

O=C1NC(=S)S/C1=C\c1c2ccccc2c(-c2ccc(N(c3ccccc3)c3ccccc3)cc2)c2ccccc12
MIC (broth dilution; ATCC43300): > 1000 µg/mL

CSc1nc2nnnc(O)c2s1
MIC: > 128 µg/mL

O=C(O)CN1C(=O)/C(=C/c2ccc(-c3ccc(N(c4ccccc4)c4ccccc4)cc3)c3ccccc23)NC1=S
MIC (broth dilution; ATCC6538): > 1000 µg/mL

O=C(Nc1ccc(OC(F)(F)F)cc1)c1sccc1NCc1ccnc2ccccc12
MIC (NCTC8325): > 30 µM

NC[C@H]1O[C@H](O[C@H]2[C@H](O)[C@@H](O[C@H]3O[C@H](CO)[C@@H](O)[C@H](N)[C@H]3O)[C@H](N)C[C@@H]2N)[C@H](N)C[C@@H]1O
MIC (156; clinical isolate): 12.5 µM

Cc1nc(O)n2ncc(Cl)c2n1
MIC: > 128 µg/mL

Cc1ccc(C)n1-c1ccc(-c2nnc(-c3c(Cl)cccc3Cl)[nH]2)cc1
MIC (broth dilution; ATCC11632; 18 h): 1 µg/mL

Cc1ccc2nc(-c3ccc(N(C)C)cc3)[nH]c2c1
MIC (broth dilution; ATCC29213 MSSA): 64 µg/mL

CC(C)(O/N=C(\C(=O)N[C@@H]1C(=O)N2C(C(=O)[O-])=C(C[n+]3ccccc3)CS[C@H]12)c1csc(N)n1)C(=O)O
MIC (broth dilution; ATCC25923; 18 h): 1 µg/mL

C/C=C(\C)c1cc(OC(=O)c2c(C)c(Cl)c(O)c(Cl)c2O)c(C)c(O)c1C(=O)O
MIC (broth dilution; 745524): 64 µg/mL

COc1cccc(NCc2ccc(Oc3ccccn3)cc2)c1
MIC: 1.6 µg/mL

CO[C@H]1/C=C/O[C@@]2(C)Oc3c(C)c(O)c4c(O)c(c(/C=N/N5CCN(C)CC5)c(O)c4c3C2=O)NC(=O)/C(C)=C\C=C\[C@H](C)[C@H](O)[C@@H](C)[C@@H](O)[C@@H](C)[C@H](OC(C)=O)[C@@H]1C
MIC (NCTC8325): 0.009 to 0.018 µM

Cc1ccc2nc(-c3ccc([N+](=O)[O-])cc3)[nH]c2c1
MIC (broth dilution; ATCC29213 MSSA): 128 µg/mL

O=C(O)c1cn(C2CC2)c2cc(N3CCNCC3)c(F)cc2c1=O
MIC (ATCC43300; drug-resistant strain): 0.31 µg/mL

O=[N+]([O-])c1ccc(O)c2ncccc12
MIC (broth dilution; ATCC29213): 2 µg/mL

CO[C@H]1[C@H](O[C@H]([C@H]2O[C@@H](n3ccc(=O)[nH]c3=O)[C@H](O)[C@@H]2O)[C@H](NCCCNC(=O)[C@@H](NC(=O)[C@@H](NC(=O)N[C@H](C(=O)O)C(C)C)[C@@H]2CCNC(=N)N2)[C@@H](O)C(C)C)C(=O)O)O[C@H](CN)[C@H]1O
MIC (NEWMAN): > 32 µg/mL

Cc1ccc2nc(-c3ccco3)n(Cc3ccccc3)c2c1
MIC (broth dilution; ATCC29213 MSSA): 128 µg/mL

CC(C)Oc1c(NC(=O)c2ccc(NC(=O)[C@H](CC(N)=O)NC(=O)c3ccc(NC(=O)c4ccc(C#N)cc4)cc3)cc2)ccc(C(=O)O)c1O
MIC (ATCC29213): > 64 µg/mL

C/C=C(\C)c1cc(O)c(C)c(OC(=O)c2c(C)cc(O)c(Cl)c2O)c1
MIC (broth dilution; CCARM3090): 8 µg/mL

COc1c(C)c(OC(C)=O)c(C)c(OC(C)=O)c1C(=O)/C=C/c1ccccc1
MIC (broth dilution; ATCC25923): 5000 µg/mL

C[C@@H](O)[C@H]1C(=O)N2C(C(=O)O)=C(S[C@H]3C[C@@H](C(=O)N4CC[C@H](NC(=O)CNC(=N)N)C4)N(C)C3)[C@H](C)[C@H]12
MIC (MRSA): 8 µg/mL

O=C1NC(=S)S/C1=C\c1ccc(-c2ccc(N(c3ccccc3)c3ccccc3)cc2)c2ccccc12
MIC (broth dilution; ATCC43300): 1000 µg/mL

CN(C)[C@@H]1C(O)=C(C(N)=O)C(=O)[C@@]2(O)C(O)=C3C(=O)c4c(O)cccc4[C@@](C)(O)[C@H]3C[C@@H]12
MIC (broth dilution; 25923): 0.15 µM

COc1cc(C(=O)Nc2ccc(C(=O)N[C@@H](CC(N)=O)C(=O)Nc3ccc(C(=O)Nc4ccc(C(=O)Nc5ccc(C(=O)O)cc5)c(O)c4OC(C)C)cc3)cc2)ccc1C#N
MIC (ATCC29213): > 64 µg/mL

COC1/C=C/OC2(C)Oc3c(C)c(O)c4c(O)c(c5c(nc6cc(C)ccn65)c4c3C2=O)NC(=O)/C(C)=C\C=C\C(C)C(O)C(C)C(O)C(C)C(OC(C)=O)C1C (stereo not shown)
MIC: ≤ 0.06 µg/mL

CC(C)Oc1c(NC(=O)c2ccc(NC(=O)[C@H](CC(N)=O)NC(=O)c3ccc(NC(=O)c4ccc(C#N)cc4)cc3)cc2)ccc(C(=O)Nc2ccc(C(=O)O)cc2)c1O
MIC (ATCC29213): 0.25 µg/mL

Cc1ccc2nc(-c3ccc(Cl)cc3)n(Cc3ccccc3Cl)c2c1
MIC (broth dilution; ATCC29213 MSSA): 64 µg/mL

OC(Cn1cncn1)(Cn1cncn1)c1ccc(F)cc1F
MIC (broth dilution; MB2865): > 128 µg/mL

CC(C)Oc1c(NC(=O)c2ccc(NC(=O)[C@H](CC(N)=O)NC(=O)c3ccc(NC(=O)c4ccc(F)cc4)cc3)cc2)ccc(C(=O)Nc2ccc(C(=O)O)cc2)c1O
MIC (ATCC29213): 2 µg/mL

CC1=NN(CNc2c(O)c(S(=O)(=O)O)cc3ccccc23)C(=O)C1=NNn1c(-c2ccccc2)nc2ccccc2c1=O
MIC (broth dilution; 24 h): 83.7 µM

CNc1cccc2cc(C(=O)NCc3ccc(C(=O)O)cc3)c(=O)[nH]c12
MIC (ATCC29213): > 64 µg/mL

COc1cccc(OC)c1C(=O)N[C@@H]1C(=O)N2[C@@H]1SC(C)(C)[C@@H]2C(=O)O
MIC (broth dilution; ATCCBAA44): 1020 µg/mL

O=C(Nc1ccc(Cl)c(C(F)(F)F)c1)Nc1cccc2c1OC(F)(F)O2
MIC (NCTC8325): 0.5 µM

O=C1NN=C(N=Cc2ccccc2O)C1=NNn1c(-c2ccccc2)nc2ccccc2c1=O
MIC (broth dilution; 24 h): 111 µM

Cc1ccc(C)n1-c1ccc(-c2nnco2)cc1
MIC (broth dilution; ATCC11632; 18 h): 2 µg/mL

O=C(O)CN1C(=O)/C(=C/c2ccc(-c3ccc(N(c4ccccc4)c4ccccc4)cc3)cc2)NC1=S
MIC (broth dilution; ATCC43300): 1.95 µg/mL

CCc1cnn2c(NCc3ccc[n+]([O-])c3)cc(N3CCCC[C@H]3CCO)nc12
MIC (NCTC8325): > 30 µM

C/C=C(\C)c1cc(OC(=O)c2c(O)c(C)c(O)c(Cl)c2/C(C)=C/C)c(C)c(O)c1C(=O)O
MIC (broth dilution; 16162): 32 µg/mL

FC(F)c1nc2ccccc2n1-c1nc(N2CCOCC2)nc(N2CCOCC2)n1
MIC (NCTC8325): > 30 µM

Cc1ccc2nc(-c3ccc(Cl)cc3)n(Cc3ccccc3)c2c1
MIC (broth dilution; ATCC29213 MSSA): 4 µg/mL

C/N=C(/NC)c1ccc(NC(=O)/C=C/c2ccc(/C=C/C(=O)Nc3ccc(/C(=N\C)NC)cc3)cc2)cc1
MIC: 2 µg/mL

O=C(Cc1cc(O)c(O)c(O)c1)NCCCCCCCC[P+](c1ccccc1)(c1ccccc1)c1ccccc1.[Br-]
MIC (broth dilution; ATCC43300 MRSA; 18 h): > 32 µg/mL

Cn1c(SCc2ccc(Cl)cc2)nnc1-c1cncc(C#Cc2ccccc2)c1
MIC (MRSA; drug-resistant strain): ≥ 20 µg/mL

C[n+]1c(/C=C/c2ccc(O)cc2)cc(/C=C2\Sc3ccccc3N2CCCN2CCOCC2)c2ccccc21.[I-]
MIC (broth dilution; ATCCBAA44): 8 µg/mL

Cc1ccc2nc(-c3ccc4c(c3)OCO4)[nH]c2c1
MIC (broth dilution; ATCC29213 MSSA): 256 µg/mL

C/C=C(\C)c1cc(O)c(C)c(OC(=O)c2c(C)c(Cl)c(O)c(Cl)c2O)c1
MIC (broth dilution; 16339): 8 µg/mL

Cc1ccc2nc(-c3ccccc3Cl)[nH]c2c1
MIC (broth dilution; ATCC29213 MSSA): 64 µg/mL

Fc1cc(-c2cccc3ncc(-c4cnn(C5CCNCC5)c4)nc23)cc(F)c1CN1CCOCC1
MIC (NCTC8325): > 30 µM

O=C(O)CN1C(=O)/C(=C/c2ccc(-c3ccc(N(c4ccccc4)c4ccccc4)cc3)c3ccccc23)SC1=S
MIC (broth dilution; ATCC6538): 1000 µg/mL

O=c1[nH]cc(F)c(=O)[nH]1
MIC (broth dilution; 24 h): 1 µg/mL

CN[C@H](CC(C)C)C(=O)N[C@H]1C(=O)N[C@@H](CC(N)=O)C(=O)N[C@H]2C(=O)N[C@H]3C(=O)N[C@H](C(=O)N[C@H](C(=O)O)c4cc(O)cc(O)c4-c4cc3ccc4O)[C@H](O)c3ccc(c(Cl)c3)Oc3cc2cc(c3O[C@@H]2O[C@H](CO)[C@@H](O)[C@H](O)[C@H]2O[C@H]2C[C@](C)(N)[C@H](O)[C@H](C)O2)Oc2ccc(cc2Cl)[C@H]1O
MIC (broth dilution; 16162): 0.5 µg/mL

C#CCCC1(CCNC(=O)c2cc(Oc3ccc(NC(=O)Nc4ccc(Cl)c(C(F)(F)F)c4)cc3)ccn2)N=N1
MIC (NCTC8325; 24 h): 10 µM

CC(C)Oc1c(NC(=O)c2ccc(NC(=O)[C@H](CC(N)=O)NC(=O)c3ccc(NC(=O)c4ccc([N+](=O)[O-])cc4)cc3)cc2)ccc(C(=O)Nc2ccc(C(=O)O)c(F)c2)c1O
MIC (ATCC29213): 2 µg/mL

COc1c(C)c(OC)c2c(c1C)OC(c1ccccc1)CC2=O (stereo not shown)
MIC (broth dilution; ATCC25923): 5000 µg/mL

COc1cc2nccc(Oc3ccc(NC(=O)Nc4cc(C)on4)c(Cl)c3)c2cc1OC
MIC (NCTC8325): > 30 µM

O=C(Nc1ccc(F)c(F)c1)c1cc(Cl)ccc1O
MIC (broth dilution; ATCC29213): 0.44 µg/mL

CC(C)Oc1c(NC(=O)c2ccc(NC(=O)[C@H](CC(N)=O)NC(=O)c3ccc(NC(=O)c4ccc(C#N)c(Cl)c4)cc3)cc2)ccc(C(=O)Nc2ccc(C(=O)O)cc2)c1O
MIC (ATCC29213): < 0.03 µg/mL

COc1ccc(-c2nc3ccccc3[nH]2)cc1OC
MIC (broth dilution; ATCC29213 MSSA): 128 µg/mL
